Measurements reported in publication PMC9508631 (Saudi Pharmaceutical Journal : SPJ, 2022).

Tests used:
PDE5 = settings: ref Bischoff, 2004; cited from earlier work
[1] = Stability of TAD in rat plasma under storage and processing conditions; format: in vitro ADME; settings: for Processed sample stability, RE% / Processed sample stability, calculated conc. (Mean ± SD): autosampler, room temperature 24 h; for Freeze–thaw stability, RE% / Freeze–thaw stability, calculated conc. (Mean ± SD): three freeze–thaw cycles; for Long term stability, RE% / Long term stability, calculated conc. (Mean ± SD): −30 °C for 30 days
Procedure, shortened: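 Test compound spiked into blank rat plasma as QC samples at 0.5, 10 and 100 ng mL−1. Conditions: bench-top thaw at room temperature for 6 h (triplicates); −30 °C for 30 days; three freeze–thaw cycles (24 h at −30 °C, ambient thaw); processed samples held in the autosampler at room temperature for 24 h. Quantified by FPSE-UPLC-ESI-MS/MS, with peak areas compared against freshly prepared QCs; acceptance RE <15%.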

[2] = actual conc. 0.5 ng mL^-1, room temperature 6 h

Processed sample stability, RE% ([1]; actual conc. 0.5 ng mL^-1) | Processed sample stability, calculated conc. (Mean ± SD) ([1]; actual conc. 0.5 ng mL^-1) | Benchtop stability, RE% [1, 2] | Benchtop stability, calculated conc. (Mean ± SD) [1, 2] | Freeze–thaw stability, RE% ([1]; actual conc. 0.5 ng mL^-1) | Freeze–thaw stability, calculated conc. (Mean ± SD) ([1]; actual conc. 0.5 ng mL^-1) | Long term stability, RE% ([1]; actual conc. 0.5 ng mL^-1) | Long term stability, calculated conc. (Mean ± SD) ([1]; actual conc. 0.5 ng mL^-1) | Processed sample stability, RE% ([1]; actual conc. 10 ng mL^-1) | Processed sample stability, calculated conc. (Mean ± SD) ([1]; actual conc. 10 ng mL^-1) | Benchtop stability, calculated conc. (Mean ± SD) ([1]; actual conc. 10 ng mL^-1, room temperature 6 h) | Freeze–thaw stability, calculated conc. (Mean ± SD) ([1]; actual conc. 10 ng mL^-1) | Long term stability, RE% ([1]; actual conc. 10 ng mL^-1) | Long term stability, calculated conc. (Mean ± SD) ([1]; actual conc. 10 ng mL^-1) | Processed sample stability, calculated conc. (Mean ± SD) ([1]; actual conc. 100 ng mL^-1) | Benchtop stability, calculated conc. (Mean ± SD) ([1]; actual conc. 100 ng mL^-1, room temperature 6 h) | Freeze–thaw stability, RE% ([1]; actual conc. 100 ng mL^-1) | Freeze–thaw stability, calculated conc. (Mean ± SD) ([1]; actual conc. 100 ng mL^-1) | Stability in rat plasma under the storage and processing situations ([1]; all four stability tests, RE% and RSD% within 15%) | SMILES | Selectivity for PDE5 (PDE5)
 |  |  |  |  |  |  |  |  |  |  |  |  |  |  |  |  |  |  | CCCc1nn(C)c2c(=O)[nH]c(-c3cc(S(=O)(=O)N4CCN(C)CC4)ccc3OCC)nc12 [SLD, sildenafil] | 41 times
−2.0% | 0.490 ± 0.011 ng/mL | −1.60% | 0.492 ± 0.012 ng/mL | −3.8% | 0.481 ± 0.022 ng/mL | −2.60% | 0.487 ± 0.018 ng/mL | 0.50% | 10.05 ± 0.195 ng/mL | 9.98 ± 0.251 ng/mL | 9.85 ± 0.263 ng/mL | 1.10% | 10.11 ± 0.219 ng/mL | 99.48 ± 1.824 ng/mL | 99.90 ± 1.850 ng/mL | 0.22% | 100.22 ± 2.054 ng/mL | stable | CN1CC(=O)N2[C@H](c3ccc4c(c3)OCO4)c3[nH]c4ccccc4c3C[C@@H]2C1=O [TAD, Tadalafil] | 1000 times
